The text below walks through data of ChEMBL document CHEMBL1127698, “Matrix metalloproteinase inhibitors containing a (carboxyalkyl)amino zinc ligand: modification of the P1 and P2' residues” (J Med Chem, 1994).

Chain of Stromelysin-1 (P08254 whole entry): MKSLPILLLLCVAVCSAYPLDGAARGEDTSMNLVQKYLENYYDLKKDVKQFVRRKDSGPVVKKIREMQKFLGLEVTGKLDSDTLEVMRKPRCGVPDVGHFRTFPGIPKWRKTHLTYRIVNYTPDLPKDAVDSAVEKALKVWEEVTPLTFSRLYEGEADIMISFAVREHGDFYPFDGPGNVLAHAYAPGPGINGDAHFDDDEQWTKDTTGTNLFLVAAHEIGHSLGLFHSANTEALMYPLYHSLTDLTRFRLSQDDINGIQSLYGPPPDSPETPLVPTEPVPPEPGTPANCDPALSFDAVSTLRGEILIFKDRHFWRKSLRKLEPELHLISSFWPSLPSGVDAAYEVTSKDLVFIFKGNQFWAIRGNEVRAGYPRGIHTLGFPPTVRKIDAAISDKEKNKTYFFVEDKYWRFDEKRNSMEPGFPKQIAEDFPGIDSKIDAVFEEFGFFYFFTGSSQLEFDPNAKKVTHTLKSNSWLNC
Chain of Matrix metalloproteinase-9 (P14780 whole entry): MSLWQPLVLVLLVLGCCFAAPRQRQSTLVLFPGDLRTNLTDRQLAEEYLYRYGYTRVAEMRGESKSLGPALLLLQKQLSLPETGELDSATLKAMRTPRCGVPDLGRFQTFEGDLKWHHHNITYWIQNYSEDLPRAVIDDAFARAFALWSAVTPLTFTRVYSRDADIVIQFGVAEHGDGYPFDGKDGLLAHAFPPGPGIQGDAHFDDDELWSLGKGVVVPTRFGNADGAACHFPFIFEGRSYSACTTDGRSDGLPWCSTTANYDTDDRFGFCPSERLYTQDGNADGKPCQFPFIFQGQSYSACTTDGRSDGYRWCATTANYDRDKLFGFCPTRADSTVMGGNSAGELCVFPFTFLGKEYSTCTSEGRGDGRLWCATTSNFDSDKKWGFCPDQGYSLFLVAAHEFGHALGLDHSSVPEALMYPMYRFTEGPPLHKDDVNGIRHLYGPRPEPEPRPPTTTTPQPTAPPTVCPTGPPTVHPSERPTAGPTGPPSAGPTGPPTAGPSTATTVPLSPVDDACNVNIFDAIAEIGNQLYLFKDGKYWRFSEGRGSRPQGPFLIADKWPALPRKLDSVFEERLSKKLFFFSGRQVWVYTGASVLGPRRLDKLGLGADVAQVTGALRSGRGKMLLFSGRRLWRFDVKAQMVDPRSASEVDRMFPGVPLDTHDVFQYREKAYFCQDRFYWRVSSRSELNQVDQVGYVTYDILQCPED

The first series deals with Stromelysin-1 (Homo sapiens, UniProt P08254). Description: Activity against human stromelysin (MMP-3). The procedure, abridged:
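Fluorogenic stromelysin assay: human enzyme 10 nM in pH 7.6 Tris buffer (200 mM NaCl, 5 mM CaCl2, 20 μM ZnSO4, 0.05% Brij 35). Inhibitors ran from 10 000 to 0.057 nM in 3-fold steps. Ki came from % inhibition vs log[inhibitor], with substrate far below Km.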
As to `CNC(=O)CNC(=O)[C@H](CC(C)C)N[C@H](CCN1C(=O)c2cc3ccccc3cc2C1=O)C(=O)O`, the IC50 (commonly the concentration that inhibits the measured activity by half) is above 10000 nM.

On to `CC(C)C[C@@H](N[C@H](CCN1C(=O)c2cc3ccccc3cc2C1=O)C(=O)O)C(=O)NC(C)c1ccccc1` (some centres not stated), for which the IC50 came to 4700 nM.

With `CNC(=O)[C@H](CCCN=C(N)N)NC(=O)[C@H](CC(C)C)N[C@H](CCN1C(=O)c2cc3ccccc3cc2C1=O)C(=O)O`, the IC50 was 481 nM.

As to `CNC(=O)[C@H](Cc1ccccc1)NC(=O)[C@H](CC(C)C)N[C@H](CCN1C(=O)c2cccc3c(Br)ccc(c23)C1=O)C(=O)O`, the concentration for half-maximal inhibition (IC50) is 341 nM.

In turn, `CC(C)C[C@H](N[C@H](CCN1C(=O)c2cc3ccccc3cc2C1=O)C(=O)O)C(=O)NCCc1ccccc1` registered a half-inhibitory concentration (IC50) above 10000 nM.

As for `CNC(=O)[C@H](Cc1ccccc1)NC(=O)[C@H](CC(C)C)N[C@H](CCN1C(=O)c2cc3ccccc3nc2C1=O)C(=O)O`, the IC50 amounted to 518 nM.

On to `CC(C)C[C@H](N[C@H](CCN1C(=O)c2cc3ccccc3cc2C1=O)C(=O)O)C(=O)NC1CCCc2ccccc21` (some centres not stated), for which the IC50 turned out to be 2470 nM.

For the compound `CNC(=O)[C@H](CC(C)C)N[C@H](CCN1C(=O)c2cc3ccccc3cc2C1=O)C(=O)O`, the half-maximal inhibitory concentration (IC50) was above 10000 nM.

Consider `CC(C)C[C@H](N[C@H](CCN1C(=O)c2cc3ccccc3cc2C1=O)C(=O)O)C(=O)NCc1ccc(C(=O)O)cc1`, for which the concentration for half-maximal inhibition (IC50) is 178 nM.

For `CC(C)C[C@H](N[C@H](CCN1C(=O)c2cc3ccccc3cc2C1=O)C(=O)O)C(=O)NCc1cccnc1`, the concentration for half-maximal inhibition (IC50) was determined as 309 nM.

In turn, `CC(C)C[C@H](NC(=O)[C@H](CC(C)C)N[C@H](CCN1C(=O)c2cc3ccccc3cc2C1=O)C(=O)O)C(=O)NCCN1CCOCC1` displayed a half-inhibitory concentration (IC50) of 121 nM.

For the compound `CC(C)C[C@H](N[C@H](CCN1C(=O)c2cc3ccccc3cc2C1=O)C(=O)O)C(=O)N(C)Cc1ccccc1`, the half-inhibitory concentration (IC50) is 1160 nM.

The compound `CNC(=O)[C@H](Cc1ccccc1)NC(=O)[C@H](CC(C)C)N[C@H](CCNC(=O)c1ccc2ccccc2c1)C(=O)O` came in with a concentration for half-maximal inhibition (IC50) of 2340 nM.

In turn, `CNC(=O)[C@H](Cc1ccccc1)NC(=O)[C@H](CC(C)C)N[C@H](CCN1C(=O)c2cc3ccccc3cc2C1=O)C(=O)O` registered an IC50 of 91 nM.

As to `CC(C)C[C@H](N[C@H](CCN1C(=O)c2cc3ccccc3cc2C1=O)C(=O)O)C(=O)NC(C)c1ccccc1` (some centres not stated), the midpoint of inhibition, the IC50, lay at 965 nM.

With `CC(C)C[C@H](N[C@H](CCN1C(=O)c2cc3ccccc3cc2C1=O)C(=O)O)C(=O)N1CCN(C)CC1`, the concentration for half-maximal inhibition (IC50) amounted to 1890 nM.

`CC(C)C[C@H](N[C@H](CCN1C(=O)c2cc3ccccc3cc2C1=O)C(=O)O)C(=O)N1CCc2ccccc2C1` returned an IC50 of 2190 nM.

The compound `CC(C)C[C@H](N[C@H](CCN1C(=O)c2cc3ccccc3cc2C1=O)C(=O)O)C(=O)Nc1ccccc1` displayed an IC50 of 12500 nM.

Another series deals with T1, Interstitial collagenase (Homo sapiens, UniProt P03956).
T1 sequence (P03956 whole entry): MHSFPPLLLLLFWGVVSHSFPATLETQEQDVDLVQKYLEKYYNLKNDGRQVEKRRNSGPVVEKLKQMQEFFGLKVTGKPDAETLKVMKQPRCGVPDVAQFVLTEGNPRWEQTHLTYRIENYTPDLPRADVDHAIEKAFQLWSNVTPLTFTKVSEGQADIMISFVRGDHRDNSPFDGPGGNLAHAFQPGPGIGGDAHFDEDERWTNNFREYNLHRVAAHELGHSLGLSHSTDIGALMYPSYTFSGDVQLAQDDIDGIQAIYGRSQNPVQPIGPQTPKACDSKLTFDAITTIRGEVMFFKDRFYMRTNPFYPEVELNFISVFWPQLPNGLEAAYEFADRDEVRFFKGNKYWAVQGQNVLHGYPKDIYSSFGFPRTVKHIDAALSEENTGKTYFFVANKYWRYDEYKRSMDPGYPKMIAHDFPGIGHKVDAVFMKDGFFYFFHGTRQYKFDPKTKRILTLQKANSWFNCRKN
The series can be described thus: Activity against human collagenase (MMP-1).
In turn, `CNC(=O)CNC(=O)[C@H](CC(C)C)N[C@H](CCN1C(=O)c2cc3ccccc3cc2C1=O)C(=O)O` had an IC50 of 370 nM.

As to `CC(C)C[C@@H](N[C@H](CCN1C(=O)c2cc3ccccc3cc2C1=O)C(=O)O)C(=O)NC(C)c1ccccc1` (some centres not stated), the IC50 amounted to 74 nM.

In turn, `CNC(=O)[C@H](CCCN=C(N)N)NC(=O)[C@H](CC(C)C)N[C@H](CCN1C(=O)c2cc3ccccc3cc2C1=O)C(=O)O` returned a half-inhibitory concentration (IC50) of 152 nM.

For the compound `CNC(=O)[C@H](Cc1ccccc1)NC(=O)[C@H](CC(C)C)N[C@H](CCN1C(=O)c2cccc3c(Br)ccc(c23)C1=O)C(=O)O`, the IC50 turned out to be 190 nM.

In turn, `CC(C)C[C@H](N[C@H](CCN1C(=O)c2cc3ccccc3cc2C1=O)C(=O)O)C(=O)NCCc1ccccc1` returned an IC50 of 160 nM.

`CNC(=O)[C@H](Cc1ccccc1)NC(=O)[C@H](CC(C)C)N[C@H](CCN1C(=O)c2cc3ccccc3nc2C1=O)C(=O)O` returned an IC50 of 22 nM.

Take `CC(C)C[C@H](N[C@H](CCN1C(=O)c2cc3ccccc3cc2C1=O)C(=O)O)C(=O)NC1CCCc2ccccc21` (some centres not stated): the IC50 worked out at 108 nM.

In turn, `CNC(=O)[C@H](CC(C)C)N[C@H](CCN1C(=O)c2cc3ccccc3cc2C1=O)C(=O)O` came in with an IC50 of 490 nM.

Regarding `CC(C)C[C@H](N[C@H](CCN1C(=O)c2cc3ccccc3cc2C1=O)C(=O)O)C(=O)NCc1ccc(C(=O)O)cc1`, the IC50 was 56 nM.

`CC(C)C[C@H](N[C@H](CCN1C(=O)c2cc3ccccc3cc2C1=O)C(=O)O)C(=O)NCc1cccnc1` gave an IC50 of 139 nM.

As to `CC(C)C[C@H](NC(=O)[C@H](CC(C)C)N[C@H](CCN1C(=O)c2cc3ccccc3cc2C1=O)C(=O)O)C(=O)NCCN1CCOCC1`, the 50% inhibitory concentration (IC50) was 44 nM.

Turning to `CC(C)C[C@H](N[C@H](CCN1C(=O)c2cc3ccccc3cc2C1=O)C(=O)O)C(=O)N(C)Cc1ccccc1`, the half-maximal inhibitory concentration (IC50) was found to be 37 nM.

With `CNC(=O)[C@H](Cc1ccccc1)NC(=O)[C@H](CC(C)C)N[C@H](CCNC(=O)c1ccc2ccccc2c1)C(=O)O`, the half-maximal inhibitory concentration (IC50) is 488 nM.

As for `CNC(=O)[C@H](Cc1ccccc1)NC(=O)[C@H](CC(C)C)N[C@H](CCN1C(=O)c2cc3ccccc3cc2C1=O)C(=O)O`, the IC50 is 20 nM.

Regarding `CC(C)C[C@H](N[C@H](CCN1C(=O)c2cc3ccccc3cc2C1=O)C(=O)O)C(=O)NC(C)c1ccccc1` (some centres not stated), the 50% inhibitory concentration (IC50) was determined as 51 nM.

On to `CC(C)C[C@H](N[C@H](CCN1C(=O)c2cc3ccccc3cc2C1=O)C(=O)O)C(=O)N1CCN(C)CC1`, for which the IC50 was found to be 54 nM.

In turn, `CC(C)C[C@H](N[C@H](CCN1C(=O)c2cc3ccccc3cc2C1=O)C(=O)O)C(=O)N1CCc2ccccc2C1` yielded an IC50 of 84 nM.

The target of a further series is Matrix metalloproteinase-9 (Homo sapiens, UniProt P14780). Description: Activity against human gelatinase (MMP-9). Summed up:
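Human gelatinase at 1 nM in pH 7.6 Tris buffer (200 mM NaCl, 5 mM CaCl2, 20 μM ZnSO4, 0.05% Brij 35), with inhibitors at 3-fold dilutions from 10 000 to 0.057 nM. Ki came from % inhibition vs log concentration, with substrate far below Km.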
On to `CNC(=O)CNC(=O)[C@H](CC(C)C)N[C@H](CCN1C(=O)c2cc3ccccc3cc2C1=O)C(=O)O`, for which the half-maximal inhibitory concentration (IC50) turned out to be 124 nM.

With `CC(C)C[C@@H](N[C@H](CCN1C(=O)c2cc3ccccc3cc2C1=O)C(=O)O)C(=O)NC(C)c1ccccc1` (some centres not stated), the IC50 came to 76 nM.

In the case of `CNC(=O)[C@H](CCCN=C(N)N)NC(=O)[C@H](CC(C)C)N[C@H](CCN1C(=O)c2cc3ccccc3cc2C1=O)C(=O)O`, half-maximal inhibition (IC50) required 27 nM.

The compound `CNC(=O)[C@H](Cc1ccccc1)NC(=O)[C@H](CC(C)C)N[C@H](CCN1C(=O)c2cccc3c(Br)ccc(c23)C1=O)C(=O)O` had a half-inhibitory concentration (IC50) of 28 nM.

On to `CC(C)C[C@H](N[C@H](CCN1C(=O)c2cc3ccccc3cc2C1=O)C(=O)O)C(=O)NCCc1ccccc1`, for which the half-inhibitory concentration (IC50) amounted to 35 nM.

As for `CNC(=O)[C@H](Cc1ccccc1)NC(=O)[C@H](CC(C)C)N[C@H](CCN1C(=O)c2cc3ccccc3nc2C1=O)C(=O)O`, 7.5 nM corresponded to half-maximal inhibition (IC50).

Compound `CC(C)C[C@H](N[C@H](CCN1C(=O)c2cc3ccccc3cc2C1=O)C(=O)O)C(=O)NC1CCCc2ccccc21` (some centres not stated) displayed a half-maximal inhibitory concentration (IC50) of 75 nM.

As to `CNC(=O)[C@H](CC(C)C)N[C@H](CCN1C(=O)c2cc3ccccc3cc2C1=O)C(=O)O`, the midpoint of inhibition, the IC50, lay at 706 nM.

Regarding `CC(C)C[C@H](N[C@H](CCN1C(=O)c2cc3ccccc3cc2C1=O)C(=O)O)C(=O)NCc1ccc(C(=O)O)cc1`, the 50% inhibitory concentration (IC50) came to 74 nM.

The compound `CC(C)C[C@H](N[C@H](CCN1C(=O)c2cc3ccccc3cc2C1=O)C(=O)O)C(=O)NCc1cccnc1` had an IC50 of 36 nM.

As for `CC(C)C[C@H](NC(=O)[C@H](CC(C)C)N[C@H](CCN1C(=O)c2cc3ccccc3cc2C1=O)C(=O)O)C(=O)NCCN1CCOCC1`, the midpoint of inhibition, the IC50, lay at 13 nM.

Regarding `CC(C)C[C@H](N[C@H](CCN1C(=O)c2cc3ccccc3cc2C1=O)C(=O)O)C(=O)N(C)Cc1ccccc1`, the IC50 is 57 nM.

`CNC(=O)[C@H](Cc1ccccc1)NC(=O)[C@H](CC(C)C)N[C@H](CCNC(=O)c1ccc2ccccc2c1)C(=O)O` gave an IC50 of 49 nM.

As for `CNC(=O)[C@H](Cc1ccccc1)NC(=O)[C@H](CC(C)C)N[C@H](CCN1C(=O)c2cc3ccccc3cc2C1=O)C(=O)O`, it took 5 nM to reach half-maximal inhibition (IC50).

In turn, `CC(C)C[C@H](N[C@H](CCN1C(=O)c2cc3ccccc3cc2C1=O)C(=O)O)C(=O)NC(C)c1ccccc1` (some centres not stated) showed a concentration for half-maximal inhibition (IC50) of 12 nM.

`CC(C)C[C@H](N[C@H](CCN1C(=O)c2cc3ccccc3cc2C1=O)C(=O)O)C(=O)N1CCN(C)CC1` came in with a 50% inhibitory concentration (IC50) of 70 nM.

As for `CC(C)C[C@H](N[C@H](CCN1C(=O)c2cc3ccccc3cc2C1=O)C(=O)O)C(=O)N1CCc2ccccc2C1`, half-maximal inhibition (IC50) was put at 88 nM.

In turn, `CC(C)C[C@H](N[C@H](CCN1C(=O)c2cc3ccccc3cc2C1=O)C(=O)O)C(=O)Nc1ccccc1` displayed an IC50 of 101 nM.

Test system in another series: not listed separately
Description: Half-life period for the activity is tested at pH 6.8. Format: ADME. The procedure, abridged:
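Inhibitor at 20 μM in 20 mM sodium phosphate, pH 6.8, held at 30 °C. Aliquots were injected every 3 h over 24 h onto C18 reverse-phase HPLC with a 5–60% acetonitrile gradient containing 0.1% TFA.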
As to `CNC(=O)[C@H](Cc1ccccc1)NC(=O)[C@H](CC(C)C)N[C@H](CCN1C(=O)c2cc3ccccc3nc2C1=O)C(=O)O`, the half-life (usually the time in which the quantity being followed falls by half) was 1.7 h.

The compound `CC(C)C[C@H](NC(=O)[C@H](CC(C)C)N[C@H](CCN1C(=O)c2cc3ccccc3cc2C1=O)C(=O)O)C(=O)NCCN1CCOCC1` had a half-life of 37 h.

`CNC(=O)[C@H](Cc1ccccc1)NC(=O)[C@H](CC(C)C)N[C@H](CCNC(=O)c1ccc2ccccc2c1)C(=O)O`: the half-life was above 100 h.

As to `CNC(=O)[C@H](Cc1ccccc1)NC(=O)[C@H](CC(C)C)N[C@H](CCN1C(=O)c2cc3ccccc3cc2C1=O)C(=O)O`, the half-life is 29 h.
